In ChEMBL document CHEMBL1275555, “Genetic heterogeneity in pbp genes among clinically isolated group B Streptococci with reduced penicillin susceptibility” (2008):
Converted amounts (≈) assume the structure as drawn.

How the values were obtained:
[1] = system: Streptococcus sp. 'group B'; assay: Antimicrobial activity against Group B streptococcus serotype VI R4 harboring Q557E mutation in PBP 2X and T567I, Y262N mutations in PBP 2B by broth microdilution method; type: functional
Summary of the method: (§1)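 Broth microdilution MICs following CLSI guidelines, using a commercial panel system; GBS clinical isolates and reference strains grown in Todd-Hewitt broth at 37°C. Each strain tested five times to confirm reproducibility, with S. pneumoniae ATCC 49619 as quality-control strain. No β-lactamase activity by acidimetric method in any strain.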

[2] = system: Streptococcus sp. 'group B'; assay: Antimicrobial activity against Group B streptococcus serotype VI R5 harboring F395L, V405A, R433H, H438Y, and G648A mutations in PBP 2X and T567I mutation in PBP 2B by broth microdilution method; type: functional; summary of the method: as §1
[3] = system: Streptococcus sp. 'group B'; assay: Antimicrobial activity against Group B streptococcus serotype III N3 by broth microdilution method; type: functional
Summary of the method: (§2)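 Broth microdilution MICs read on a commercial dried panel system (type 3J), following CLSI guidelines. Isolates were grown in Todd-Hewitt broth at 37°C. Each strain was tested five times for reproducibility, with S. pneumoniae ATCC 49619 as the quality-control strain. β-lactamase activity was checked by the acidimetric method.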

[4] = system: Streptococcus sp. 'group B'; assay: Antimicrobial activity against Group B streptococcus serotype VI N4 harboring E63K mutation in PBP 2A and L41S mutation in PBP 1B by broth microdilution method; type: functional; summary of the method: as §1
[5] = system: Streptococcus sp. 'group B'; assay: Antimicrobial activity against Group B streptococcus serotype VI R2 harboring F395L, V405A, R433H, H438Y, and G648A mutations in PBP 2X and T567I mutation in PBP 2B by broth microdilution method; type: functional; summary of the method: as §1
[6] = system: Streptococcus sp. 'group B'; assay: Antimicrobial activity against Group B streptococcus serotype VI R1 harboring F395L, V405A, R433H, H438Y, and G648A mutations in PBP 2X and T567I mutation in PBP 2B by broth microdilution method; type: functional; summary of the method: as §1
[7] = system: Streptococcus sp. 'group B'; assay: Antimicrobial activity against Group B streptococcus serotype Ib R3 harboring Q557E, A400V mutations in PBP 2X and T567I, G539E mutations in PBP 2B by broth microdilution method; type: functional; summary of the method: as §1
[8] = system: Streptococcus sp. 'group B'; assay: Antimicrobial activity against Group B streptococcus serotype Ib N2 harboring E63K mutation in PBP 2A and L41S mutation in PBP 1B by broth microdilution method; type: functional; summary of the method: as §1
[9] = system: Streptococcus sp. 'group B'; assay: Antimicrobial activity against Group B streptococcus serotype VI R6 harboring F395L, V405A, R433H, H438Y, A374V and G648A mutations in PBP 2X and T567I mutation in PBP 2B by broth microdilution method; type: functional; summary of the method: as §1
[10] = system: Streptococcus sp. 'group B'; assay: Antimicrobial activity against Group B streptococcus serotype Ia R7 harboring T77I, F395V and S353F in PBP 2X; V80A and G613R in PBP 2B; and L45P, N163K, N723S and Y470F in PBP 1A by broth microdilution method; type: functional; summary of the method: as §1
[11] = system: Streptococcus sp. 'group B'; assay: Antimicrobial activity against Group B Streptococcus serotype V harboring E63K mutation in PBP 2A and L41S mutation in PBP 1B by broth microdilution method
[12] = system: Streptococcus sp. 'group B'; assay: Antimicrobial activity against Group B Streptococcus serotype III NEM 316 by broth microdilution method; type: functional; summary of the method: as §2
[13] = system: Streptococcus sp. 'group B'; assay: Antimicrobial activity against Group B streptococcus R8 harboring T77I, S353F and A514V in PBP 2X; V80A and G613R in PBP 2B; and L45P, N163K, N723S and G527V in PBP 1A by broth microdilution method; type: functional; summary of the method: as §1
[14] = system: Streptococcus sp. 'group B'; assay: Antimicrobial activity against Group B streptococcus serotype V C1 harboring E63K mutation in PBP 2A and L41S mutation in PBP 1B by broth microdilution method; type: functional; summary of the method: as §1
[15] = system: Streptococcus sp. 'group B'; assay: Antimicrobial activity against Group B streptococcus serotype Ib C2 harboring E63K mutation in PBP 2A and L41S mutation in PBP 1B by broth microdilution method; type: functional; summary of the method: as §1
[16] = system: Streptococcus sp. 'group B'; assay: Antimicrobial activity against Group B Streptococcus serotype Ia N1 harboring E63K mutation in PBP 2A and L41S mutation in PBP 1B by broth microdilution method; type: functional; summary of the method: as §1

Row | Structure (SMILES) | MIC [1] | MIC [2] | MIC [3] | MIC [4] | MIC [5] | MIC [6] | MIC [7] | MIC [8] | MIC [9] | MIC [10] | MIC [11] | MIC [12] | MIC [13] | MIC [14] | MIC [15] | MIC [16]
1 | CO/N=C(\C(=O)N[C@@H]1C(=O)N2C(C(=O)OCOC(=O)C(C)(C)C)=C(/C=C\c3scnc3C)CS[C@H]12)c1csc(N)n1 [CEFDITOREN PIVOXIL] | 0.25 µg/mL (≈ 0.403 µM) | 0.25 µg/mL (≈ 0.403 µM) | ≤ 0.06 µg/mL | ≤ 0.06 µg/mL | 0.25 µg/mL (≈ 0.403 µM) | 0.25 µg/mL (≈ 0.403 µM) | 0.25 µg/mL (≈ 0.403 µM) | ≤ 0.06 µg/mL | 0.25 µg/mL (≈ 0.403 µM) | 0.5 µg/mL (≈ 0.805 µM) | ≤ 0.06 µg/mL | ≤ 0.06 µg/mL | 0.5 µg/mL (≈ 0.805 µM) | ≤ 0.06 µg/mL | ≤ 0.06 µg/mL | ≤ 0.06 µg/mL
2 | CN(C)[C@@H]1C(O)=C(C(N)=O)C(=O)[C@@]2(O)C(O)=C3C(=O)c4c(O)cccc4[C@@](C)(O)[C@H]3C[C@@H]12 [TETRACYCLINE] | > 4 µg/mL | > 4 µg/mL | > 4 µg/mL | > 4 µg/mL | > 4 µg/mL | > 4 µg/mL | ≤ 0.5 µg/mL | ≤ 0.5 µg/mL | > 4 µg/mL | > 4 µg/mL | > 4 µg/mL | ≤ 0.5 µg/mL | > 4 µg/mL | > 4 µg/mL | ≤ 0.5 µg/mL | > 4 µg/mL
3 | C=CC1=C(C(=O)O)N2C(=O)[C@@H](NC(=O)/C(=N\OCC(=O)O)c3csc(N)n3)[C@H]2SC1 [CEFIXIME] | > 1 µg/mL | > 1 µg/mL | 0.5 µg/mL (≈ 1.1 µM) | 0.5 µg/mL (≈ 1.1 µM) | > 1 µg/mL | > 1 µg/mL | > 1 µg/mL | 1 µg/mL (≈ 2.21 µM) | > 1 µg/mL | > 1 µg/mL | 0.5 µg/mL (≈ 1.1 µM) | 0.5 µg/mL (≈ 1.1 µM) | > 1 µg/mL | 0.5 µg/mL (≈ 1.1 µM) | 0.5 µg/mL (≈ 1.1 µM) | 0.5 µg/mL (≈ 1.1 µM)
4 | CC1(C)S[C@@H]2[C@H](NC(=O)Cc3ccccc3)C(=O)N2[C@H]1C(=O)O [PENICILLIN G] | 0.5 µg/mL (≈ 1.5 µM) | 0.25 µg/mL (≈ 0.748 µM) | 0.06 µg/mL (≈ 0.179 µM) | 0.06 µg/mL (≈ 0.179 µM) | 0.5 µg/mL (≈ 1.5 µM) | 0.5 µg/mL (≈ 1.5 µM) | 0.5 µg/mL (≈ 1.5 µM) | 0.06 µg/mL (≈ 0.179 µM) | 0.5 µg/mL (≈ 1.5 µM) | 1 µg/mL (≈ 2.99 µM) | 0.06 µg/mL (≈ 0.179 µM) | 0.06 µg/mL (≈ 0.179 µM) | 1 µg/mL (≈ 2.99 µM) | 0.06 µg/mL (≈ 0.179 µM) | 0.06 µg/mL (≈ 0.179 µM) | 0.06 µg/mL (≈ 0.179 µM)
5 | CN(C)CCn1nnnc1SCC1=C(C(=O)O)N2C(=O)[C@@H](NC(=O)Cc3csc(N)n3)[C@H]2SC1 [CEFOTIAM] | 4 µg/mL (≈ 7.61 µM) | 2 µg/mL (≈ 3.8 µM) | ≤ 0.5 µg/mL | ≤ 0.5 µg/mL | 4 µg/mL (≈ 7.61 µM) | 4 µg/mL (≈ 7.61 µM) | 4 µg/mL (≈ 7.61 µM) | ≤ 0.5 µg/mL | 4 µg/mL (≈ 7.61 µM) | > 4 µg/mL | ≤ 0.5 µg/mL | ≤ 0.5 µg/mL | > 4 µg/mL | ≤ 0.5 µg/mL | ≤ 0.5 µg/mL | ≤ 0.5 µg/mL
6 | CC1(C)S[C@@H]2[C@H](NC(=O)[C@H](N)c3ccccc3)C(=O)N2[C@H]1C(=O)O [AMPICILLIN] | 0.25 µg/mL (≈ 0.715 µM) | 0.5 µg/mL (≈ 1.43 µM) | 0.12 µg/mL (≈ 0.343 µM) | 0.12 µg/mL (≈ 0.343 µM) | 0.5 µg/mL (≈ 1.43 µM) | 0.5 µg/mL (≈ 1.43 µM) | 0.25 µg/mL (≈ 0.715 µM) | 0.25 µg/mL (≈ 0.715 µM) | 0.5 µg/mL (≈ 1.43 µM) | 0.5 µg/mL (≈ 1.43 µM) | 0.12 µg/mL (≈ 0.343 µM) | 0.12 µg/mL (≈ 0.343 µM) | 0.5 µg/mL (≈ 1.43 µM) | 0.12 µg/mL (≈ 0.343 µM) | 0.25 µg/mL (≈ 0.715 µM) | 0.12 µg/mL (≈ 0.343 µM)
7 | C[C@H]1COc2c(N3CCN(C)CC3)c(F)cc3c(=O)c(C(=O)O)cn1c23.C[C@H]1COc2c(N3CCN(C)CC3)c(F)cc3c(=O)c(C(=O)O)cn1c23.O [LEVOFLOXACIN] | 2 µg/mL | 4 µg/mL | 0.5 µg/mL | 0.5 µg/mL | 8 µg/mL | 8 µg/mL | > 8 µg/mL | 0.5 µg/mL | 4 µg/mL | > 8 µg/mL | 0.5 µg/mL | 0.5 µg/mL | > 8 µg/mL | 0.5 µg/mL | > 8 µg/mL | 1 µg/mL
